The structures appear in SMILES notation. Values joined by “and” are separate entries in the source; they are usually repeats but may differ in a detail not shown here. Equal values may be shown once. Where a structure was tested more than once in an assay, its records may differ in their call. Active and inactive are the calls of the source.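 The calls were made as follows, unless noted: active = inhibition at or above 50% relative to wild type and mutant plate controls; inactive = inhibition below 50%.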

Chain of Alpha-2C adrenergic receptor (Homo sapiens) (P18825 whole entry, looked up): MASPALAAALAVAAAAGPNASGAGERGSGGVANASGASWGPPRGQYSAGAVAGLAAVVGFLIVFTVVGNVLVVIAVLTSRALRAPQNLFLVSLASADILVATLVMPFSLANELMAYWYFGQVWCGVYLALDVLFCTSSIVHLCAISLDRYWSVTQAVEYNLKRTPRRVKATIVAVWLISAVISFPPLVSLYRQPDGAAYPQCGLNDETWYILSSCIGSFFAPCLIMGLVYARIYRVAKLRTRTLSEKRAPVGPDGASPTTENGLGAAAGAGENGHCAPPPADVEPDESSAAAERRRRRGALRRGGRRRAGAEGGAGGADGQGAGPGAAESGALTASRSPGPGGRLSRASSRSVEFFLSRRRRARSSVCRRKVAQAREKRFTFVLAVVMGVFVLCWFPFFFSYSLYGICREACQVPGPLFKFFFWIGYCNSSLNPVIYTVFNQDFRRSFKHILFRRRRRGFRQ

The first assay addresses Alpha-2C adrenergic receptor (Homo sapiens) (UniProt P18825). Kind of assay: compounds altering alpha2C-coupled GIRK flux – cell-based, HEK293 alpha2C/GIRK1/2, thallium flux, primary screen (AID 624;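 active = fluorescence slope after compound addition differing from the mean of all screened samples at 99.7% confidence, in either direction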;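 also: slope of fluorescence ratio to pre-addition baseline per second over 15 to 24 s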). As to conditions: thallium flux BTC fluorescence, at 10 µM, actives lie on both sides.
With `OC(CCN1CCCCC1)(c1ccccc1)C1CCCCC1` (stereo not drawn), the slope is 0.00465 (inactive).

Consider `O=c1c(O)c(-c2ccc(O)cc2O)oc2cc(O)cc(O)c12`, for which the slope is 0.00575 (inactive).

As to `COC(=O)Nc1nc2ccc(C(=O)c3ccccc3)cc2[nH]1`, the slope was 0.0038 (inactive).

In the case of `CCc1cccc2c3c([nH]c12)C(CC)(CC(=O)O)OCC3` (stereo not drawn), the slope was 0.00464 (inactive).

For the molecule `C[N+](C)(C)CCCCCCCCCC[N+](C)(C)C`, the slope is 0.00465 (inactive).

As for `O=C(c1ccc(F)cc1)C1CCN(CCn2c(=O)[nH]c3ccccc3c2=O)CC1`, the slope is 0.00505 (inactive).

Turning to `CCN1CCN(C(=O)N[C@@H](C(=O)N[C@@H]2C(=O)N3[C@@H]2SC(C)(C)[C@@H]3C(=O)O)c2ccccc2)C(=O)C1=O`, the slope is 0.0054 (inactive).

In the case of `Cc1ncc([N+](=O)[O-])n1CCO`, the slope is 0.00488 (inactive).

Tested on in the next assay: not listed separately
Kind of assay: inhibitors of larval lipid processing in zebrafish, primary screen, whole organism, PED6 fluorescence, gall bladder and intestine (AID 686;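 active = a full or partial loss of lipid-probe fluorescence in the fish gall bladder, intestine or both, judged by eye; inactive = no fluorescence loss, or compound toxic to the fish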;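 also: larvae 5 to 7 days old with five fish per well; signal comes from phospholipase A2 cleavage of quenched PED6 carried via bile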). As to conditions: Zebrafish larvae PED6 lipid processing, fluorescence scoring; screened at 20 µM (by protocol). In short, it runs like this: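 Incubation: overnight exposure of larvae to compound plus PED6 / Test system: live zebrafish larvae aged 5-7 days, whole organism / Amount: 5 larvae per well / Read-out basis: visual per-well fluorescence inhibition score / Signal: visual fluorescence microscopy scoring of gall bladder, gut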
With `CN1Cc2c(N)cccc2C(c2ccccc2)C1` (stereo not drawn), the outcome was inactive.

Consider `Cc1cn([C@H]2C=C[C@@H](CO)O2)c(=O)[nH]c1=O`, for which the result was inactive.

On to `COC(=O)c1ccc(N2C(=O)CC(N3CCN(C(=O)c4ccco4)CC3)C2=O)cc1` (stereo not drawn), for which the molecule was classed as inactive.

`C[C@H]1C[C@H]2[C@@H]3CCC4=CC(=O)C=C[C@]4(C)[C@@]3(Cl)[C@@H](O)C[C@]2(C)[C@@]1(O)C(=O)CO`: the call was inactive.

With `CCCC1O[C@@H]2C[C@H]3[C@@H]4CCC5=CC(=O)C=C[C@]5(C)[C@H]4[C@@H](O)C[C@]3(C)[C@]2(C(=O)CO)O1` (stereo partly drawn), the molecule was classed as inactive.

On to `CNCCC(Oc1ccc(C(F)(F)F)cc1)c1ccccc1` (stereo not drawn), for which the result was inactive.

For `Clc1ccc(Cn2c(CN3CCCC3)nc3ccccc32)cc1`, the outcome was “inactive; toxic”.

Regarding `CC(C)NCC(O)COc1ccc(CC(N)=O)cc1` (stereo not drawn), the molecule was called inactive.

As to `CC(C)C[C@H]1C(=O)N2CCC[C@H]2[C@]2(O)O[C@](NC(=O)[C@@H]3C=C4c5cccc6[nH]c(Br)c(c56)CC4N(C)C3)(C(C)C)C(=O)N12` (stereo partly drawn), the call was inactive.

Turning to `CCOC(=O)c1cc2c(=O)n3cccc(C)c3nc2n(CCc2ccccc2)c1=N`, the call was inactive.

Take `CC(=O)OCC1=C(C(=O)O)N2C(=O)[C@@H](NC(=O)Cc3cccs3)[C@H]2SC1`: the call was inactive.

For `Cc1cccc(Nc2ccccc2C(=O)O)c1C`, the molecule was classed as inactive.

As to `CC(COc1ccccc1)N(CCCl)Cc1ccccc1` (stereo not drawn), the molecule was called inactive.

`Cc1cc(C)nc(NS(=O)(=O)c2ccc(N)cc2)n1`: the molecule was called inactive.

As to `COc1cc(C2C(C#N)=C(N)Oc3cc(N)ccc32)cc(OC)c1OC` (stereo not drawn), the outcome was inactive.

Consider `CN(C)CCCC1(c2ccc(F)cc2)OCc2cc(C#N)ccc21` (stereo not drawn), for which the molecule was classed as inactive.

`CCCc1cc(=O)[nH]c(=S)[nH]1`: the call was inactive.

Consider `CN(C)CCOC(C)(c1ccccc1)c1ccccn1` (stereo not drawn), for which the molecule was called inactive.

Take `CCCCNC(=O)NS(=O)(=O)c1ccc(C)cc1`: the result was inactive.

For `CC(=O)[C@@]1(O)CC[C@H]2[C@@H]3C[C@H](C)C4=CC(=O)C=C[C@]4(C)[C@@]3(F)[C@@H](O)C[C@@]21C`, the outcome was inactive.

`O=C1NC(=O)C(c2ccccc2)(c2ccccc2)N1`: the outcome was inactive.

In the case of `CC(C)(C)NC[C@H](O)COc1nsnc1N1CCOCC1`, the outcome was inactive.

Turning to `O=C(O)CCC(=O)Nc1ccc(S(=O)(=O)Nc2nccs2)cc1`, the molecule was called inactive.

With `Cc1cc(C(C)(C)C)cc(C)c1CC1=NCCN1`, the molecule was called inactive.

With `CN(C)CCCN1c2ccccc2Sc2ccccc21`, the molecule was classed as inactive.

Turning to `Nc1ccc(C(=O)O)c(O)c1`, the molecule was called inactive.

For the molecule `CC(=O)[C@H]1CC[C@H]2[C@@H]3CCC4=CC(=O)CC[C@]4(C)[C@H]3CC[C@]12C`, the outcome was inactive.

For the molecule `O=c1n(CCCN2CCN(c3cccc(Cl)c3)CC2)nc2ccccn12`, the molecule was classed as inactive.

On to `Cn1c(=O)c2c(ncn2CC(O)CO)n(C)c1=O` (stereo not drawn), for which the molecule was called inactive.

Turning to `CC1(C)S[C@@H]2[C@H](NC(=O)Cc3ccccc3)C(=O)N2[C@H]1C(=O)O`, the molecule was called inactive.

Consider `CN(C)C(=O)Oc1ccc[n+](C)c1`, for which the result was inactive.

For `CCCOc1ccc2nc(NC(=O)OC)[nH]c2c1`, the molecule was classed as inactive.

As for `OC(CCN1CCCCC1)(c1ccccc1)C1CCCCC1` (stereo not drawn), the outcome was inactive.

In the case of `O=c1c(O)c(-c2ccc(O)cc2O)oc2cc(O)cc(O)c12`, the molecule was called inactive.

As to `COC(=O)Nc1nc2ccc(C(=O)c3ccccc3)cc2[nH]1`, the outcome was inactive.

On to `CCc1cccc2c3c([nH]c12)C(CC)(CC(=O)O)OCC3` (stereo not drawn), for which the molecule was called inactive.

With `C[N+](C)(C)CCCCCCCCCC[N+](C)(C)C`, the molecule was classed as inactive.

`O=C(c1ccc(F)cc1)C1CCN(CCn2c(=O)[nH]c3ccccc3c2=O)CC1`: the molecule was classed as inactive.

On to `CCN1CCN(C(=O)N[C@@H](C(=O)N[C@@H]2C(=O)N3[C@@H]2SC(C)(C)[C@@H]3C(=O)O)c2ccccc2)C(=O)C1=O`, for which the molecule was classed as inactive.

For the molecule `Cc1ncc([N+](=O)[O-])n1CCO`, the molecule was called inactive.

Tested on in a further assay: not listed separately
Kind of assay: loss of swimming-algae plug formation – whole organism, Chlamydomonas reinhardtii, WT vs cilia-less mutant, absorbance, 96-well, primary screen (AID 463189).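 Also: 0% = wild type cc124 cells in DMSO and 100% = ciliumless bld1 mutant cells.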 To be noted: Chlamydomonas reinhardtii gravitaxis, OD600 absorbance, 2 days; at 10 µM; stronger effect = higher value.
One may read the inhibition as the change of the read-out against control, counted positive when it falls. `CN1Cc2c(N)cccc2C(c2ccccc2)C1` (stereo not drawn): the inhibition was 70.5% (active) and 60.3% (active).

Take `Cc1cn([C@H]2C=C[C@@H](CO)O2)c(=O)[nH]c1=O`: the inhibition was -4.19% (inactive) and -13.6% (inactive).

With `COC(=O)c1ccc(N2C(=O)CC(N3CCN(C(=O)c4ccco4)CC3)C2=O)cc1` (stereo not drawn), the inhibition was 1.38% (inactive).

With `C[C@H]1C[C@H]2[C@@H]3CCC4=CC(=O)C=C[C@]4(C)[C@@]3(Cl)[C@@H](O)C[C@]2(C)[C@@]1(O)C(=O)CO`, the inhibition was -5.54% (inactive).

With `CCCC1O[C@@H]2C[C@H]3[C@@H]4CCC5=CC(=O)C=C[C@]5(C)[C@H]4[C@@H](O)C[C@]3(C)[C@]2(C(=O)CO)O1` (stereo partly drawn), the inhibition is 6.85% (inactive) and -4.63% (inactive).

On to `CNCCC(Oc1ccc(C(F)(F)F)cc1)c1ccccc1` (stereo not drawn), for which the inhibition is 1.27% (inactive) and 34.8% (inactive).

Consider `Clc1ccc(Cn2c(CN3CCCC3)nc3ccccc32)cc1`, for which the inhibition was 2.55% (inactive) and 22.9% (inactive).

Turning to `CC(C)NCC(O)COc1ccc(CC(N)=O)cc1` (stereo not drawn), the inhibition was -6.18% (inactive) and -8.19% (inactive).

`CC(C)C[C@H]1C(=O)N2CCC[C@H]2[C@]2(O)O[C@](NC(=O)[C@@H]3C=C4c5cccc6[nH]c(Br)c(c56)CC4N(C)C3)(C(C)C)C(=O)N12` (stereo partly drawn): the inhibition was -11.5% (inactive).

As for `CCOC(=O)c1cc2c(=O)n3cccc(C)c3nc2n(CCc2ccccc2)c1=N`, the inhibition is 150% (active).

For the molecule `CC(=O)OCC1=C(C(=O)O)N2C(=O)[C@@H](NC(=O)Cc3cccs3)[C@H]2SC1`, the inhibition is 7.69% (inactive) and 18.3% (inactive).

On to `Cc1cccc(Nc2ccccc2C(=O)O)c1C`, for which the inhibition was 25.5% (inactive).

Take `CC(COc1ccccc1)N(CCCl)Cc1ccccc1` (stereo not drawn): the inhibition was -4.83% (inactive) and 76.9% (active).

Regarding `Cc1cc(C)nc(NS(=O)(=O)c2ccc(N)cc2)n1`, the inhibition was -15% (inactive).

For `COc1cc(C2C(C#N)=C(N)Oc3cc(N)ccc32)cc(OC)c1OC` (stereo not drawn), the inhibition was 4.51% (inactive).

Turning to `CN(C)CCCC1(c2ccc(F)cc2)OCc2cc(C#N)ccc21` (stereo not drawn), the inhibition was 8.33% (inactive) and 1.25% (inactive).

As to `CCCc1cc(=O)[nH]c(=S)[nH]1`, the inhibition was -10.4% (inactive).

Take `CN(C)CCOC(C)(c1ccccc1)c1ccccn1` (stereo not drawn): the inhibition is -2.11% (inactive) and -8.4% (inactive).

Turning to `CCCCNC(=O)NS(=O)(=O)c1ccc(C)cc1`, the inhibition was 7.5% (inactive) and 29.4% (inactive).

As to `CC(=O)[C@@]1(O)CC[C@H]2[C@@H]3C[C@H](C)C4=CC(=O)C=C[C@]4(C)[C@@]3(F)[C@@H](O)C[C@@]21C`, the inhibition is -2.25% (inactive).

In the case of `O=C1NC(=O)C(c2ccccc2)(c2ccccc2)N1`, the inhibition was 2.61% (inactive) and -21.3% (inactive).

As for `CC(C)(C)NC[C@H](O)COc1nsnc1N1CCOCC1`, the inhibition was -10.5% (inactive).

As for `O=C(O)CCC(=O)Nc1ccc(S(=O)(=O)Nc2nccs2)cc1`, the inhibition is 5.01% (inactive).

Turning to `Cc1cc(C(C)(C)C)cc(C)c1CC1=NCCN1`, the inhibition was -10% (inactive) and -5.2% (inactive).

In the case of `CN(C)CCCN1c2ccccc2Sc2ccccc21`, the inhibition is 8.93% (inactive) and 48% (inactive).

On to `Nc1ccc(C(=O)O)c(O)c1`, for which the inhibition was -10.5% (inactive) and -2.41% (inactive).

Regarding `CC(=O)[C@H]1CC[C@H]2[C@@H]3CCC4=CC(=O)CC[C@]4(C)[C@H]3CC[C@]12C`, the inhibition is 2.24% (inactive) and 8.52% (inactive).

With `O=c1n(CCCN2CCN(c3cccc(Cl)c3)CC2)nc2ccccn12`, the inhibition was 7.63% (inactive) and 123% (active).

Regarding `Cn1c(=O)c2c(ncn2CC(O)CO)n(C)c1=O` (stereo not drawn), the inhibition was 8.88% (inactive).

Regarding `CC1(C)S[C@@H]2[C@H](NC(=O)Cc3ccccc3)C(=O)N2[C@H]1C(=O)O`, the inhibition was 4.14% (inactive).

Regarding `CN(C)C(=O)Oc1ccc[n+](C)c1`, the inhibition is -1.87% (inactive) and 14.9% (inactive).

For the molecule `CCCOc1ccc2nc(NC(=O)OC)[nH]c2c1`, the inhibition is -11.7% (inactive).

Consider `OC(CCN1CCCCC1)(c1ccccc1)C1CCCCC1` (stereo not drawn), for which the inhibition is 1.25% (inactive) and 22.1% (inactive).

As to `O=c1c(O)c(-c2ccc(O)cc2O)oc2cc(O)cc(O)c12`, the inhibition is 8.46% (inactive) and 17% (inactive).

Take `COC(=O)Nc1nc2ccc(C(=O)c3ccccc3)cc2[nH]1`: the inhibition was -3.25% (inactive).

With `CCc1cccc2c3c([nH]c12)C(CC)(CC(=O)O)OCC3` (stereo not drawn), the inhibition is -6.89% (inactive) and 27.4% (inactive).

For `C[N+](C)(C)CCCCCCCCCC[N+](C)(C)C`, the inhibition was 0.674% (inactive) and 0.681% (inactive).

Turning to `O=C(c1ccc(F)cc1)C1CCN(CCn2c(=O)[nH]c3ccccc3c2=O)CC1`, the inhibition is 4.84% (inactive) and -9.28% (inactive).

Consider `CCN1CCN(C(=O)N[C@@H](C(=O)N[C@@H]2C(=O)N3[C@@H]2SC(C)(C)[C@@H]3C(=O)O)c2ccccc2)C(=O)C1=O`, for which the inhibition was -8.35% (inactive).

`Cc1ncc([N+](=O)[O-])n1CCO`: the inhibition is 1.99% (inactive).

The record behind these values is PubChem BioAssay.
